In publication PMC7114156 (Antiviral Research, 2009):
Marks after values point to notes of the source that are not given here.

Tests used:
W12 cells = assay: mRNA measurement by RT-qPCR in W12 cells; format: cell-based, human
In short: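 RNA was taken 0, 24 and 48 h after adding test compound; W12 cells were grown in 75 cm² flasks and washed in chilled PBS. 546 Pathway Set genes were run in quadruplicate by RT-qPCR: 10 μl reactions, primers 900 nM, probes 100 nM final. Ct was normalised to GAPDH, with dCt = Ct(control) − Ct(treated) and a two-sided t-test. Fold change was F = 2^dCt where p ≤ 0.05.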

[1] = tested on: a variety of unrelated viruses; assay: Replication of a variety of unrelated viruses in vitro; format: cell-based
W12 20861 = assay: Growth of W12 20861; format: cell-based, human; conditions: 72 h
In short: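 Cell lines carrying integrated viral genomes were plated in 96-well plates in medium with test compound. Growth was read by ATP luminescence (CellTiter-Glo) for HEK293 and WI38 VA13, and by MTS reduction (A490 after 2 h at 37 °C) for Namalwa, W12 20861, SiHa, Caski and HeLa. K and Imax came from a fit to a modified Hill equation.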

immortalized cell lines = assay: Growth of immortalized cell lines; format: cell-based
SV40 strain Pa-57 = assay: SV40 assay: SV40 replication in Vero cells, viral DNA by qPCR; format: cell-based; conditions: ratio proportional to viral DNA per cell
In short: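 Vero cells at 2 × 10^4 cells/well were allowed to adhere for 4 h. They were infected with SV40 strain Pa-57 at MOI 0.1 for 2 h. Inoculum was removed and test compound added at 100 to 0.003 μM for 3 days. SV40 DNA was read by qPCR, and growth by MTS in parallel on uninfected cells. The SV40 DNA/MTS ratio was expressed as % of untreated control.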

EBV = assay: Viral yield in IM9 cells by quantitative PCR; format: cell-based; conditions: data not shown
[2] = Growth of resting PBMC, MTS; format: cell-based; conditions: human, resting PBMCs
HKC/HPV16 cells = assay: Growth of HKC/HPV16 cells, MTS; format: cell-based, human
[3] = W12 cells, 100 nM, 24 h, not significantly different from 1
[4] = W12 cells, 100 nM, 48 h, not significantly different from 1
[5] = Homo sapiens, read-out: K, Growth, MTS

With `O=C(N[C@@H]1CCCc2c1[nH]c1ccc(Cl)cc21)c1ccccn1` [GSK983, N-[(1R)-6-Chloro-2,3,4,9-tetrahydro-1H-carbazol-1-yl]-2-pyridinecarboxamide] the “Fold increase due to GSK983, DMPK mRNA” value (W12 cells; W12 cells, 100 nM, 24 h) was 2.9 fold, the “Fold increase due to GSK983, FMOD mRNA” value (W12 cells; W12 cells, 100 nM, 24 h) was 1.7 fold and the “Fold increase due to GSK983, IFI6 mRNA” value (W12 cells; W12 cells, 100 nM, 24 h) was 2.3 fold. For the same compound, the “Fold increase due to GSK983, IFI16 mRNA” value (W12 cells; W12 cells, 100 nM, 24 h) was 1.3 fold, the “Fold increase due to GSK983, IFI44 mRNA” value (W12 cells; W12 cells, 100 nM, 24 h) was 2.9 fold and the “Fold increase due to GSK983, IFIT1 mRNA” value (W12 cells; W12 cells, 100 nM, 24 h) was 5.5 fold. For the same compound, the “Fold increase due to GSK983, IL6 mRNA” value (W12 cells; W12 cells, 100 nM, 24 h) was 3.8 fold, the “Fold increase due to GSK983, IL8 mRNA” value (W12 cells; W12 cells, 100 nM, 24 h) was 2.1 fold and the “Fold increase due to GSK983, IRF3 mRNA” value (W12 cells; W12 cells, 100 nM, 24 h) was 1.5 fold. The “Fold increase due to GSK983, IRF9 mRNA” value (W12 cells; W12 cells, 100 nM, 24 h) was 1.6 fold, the “Fold increase due to GSK983, ISG15 mRNA” value (W12 cells; W12 cells, 100 nM, 24 h) was 4.3 fold and the “Fold increase due to GSK983, LRP1 mRNA” value (W12 cells; W12 cells, 100 nM, 24 h) was 3.7 fold. For the same compound, the “Fold increase due to GSK983, NR1H3 mRNA” value (W12 cells; W12 cells, 100 nM, 24 h) was 6.8 fold, the “Fold increase due to GSK983, OAS1 mRNA” value (W12 cells; W12 cells, 100 nM, 24 h) was 2.2 fold and the “Fold increase due to GSK983, OAS2 mRNA” value (W12 cells; W12 cells, 100 nM, 24 h) was 1.9 fold. The “Fold increase due to GSK983, OASL mRNA” value (W12 cells; W12 cells, 100 nM, 24 h) was 6.7 fold, the “Fold increase due to GSK983, TLR5 mRNA” value (W12 cells; W12 cells, 100 nM, 24 h) was 2.4 fold and the “Fold increase due to GSK983, TNFSF10 mRNA” value (W12 cells; W12 cells, 100 nM, 24 h) was 4.3 fold. For the same compound, the “Fold increase due to GSK983, ERN2 mRNA” value (W12 cells; [3]) was 1.7 ^b fold, the “Fold increase due to GSK983, LIFR mRNA” value (W12 cells; [3]) was 1.3 ^b fold and the “Fold increase due to GSK983, SNAP25 mRNA” value (W12 cells; [3]) was 1.7 ^b fold. For the same compound, the “Fold increase due to GSK983, CCL5 mRNA” value (W12 cells; W12 cells, 100 nM, 48 h) was 47.4 fold, the “Fold increase due to GSK983, CEL mRNA” value (W12 cells; W12 cells, 100 nM, 48 h) was 10.6 fold and the “Fold increase due to GSK983, COL10A1 mRNA” value (W12 cells; W12 cells, 100 nM, 48 h) was 2.4 fold. The “Fold increase due to GSK983, CPT1B mRNA” value (W12 cells; W12 cells, 100 nM, 48 h) was 6.4 fold, the “Fold increase due to GSK983, CSF2 mRNA” value (W12 cells; W12 cells, 100 nM, 48 h) was 4.9 fold and the “Fold increase due to GSK983, DCN mRNA” value (W12 cells; W12 cells, 100 nM, 48 h) was 15.4 fold. For the same compound, the “Fold increase due to GSK983, DMPK mRNA” value (W12 cells; W12 cells, 100 nM, 48 h) was 4.1 fold, the “Fold increase due to GSK983, ERN2 mRNA” value (W12 cells; W12 cells, 100 nM, 48 h) was 2.8 fold and the “Fold increase due to GSK983, FMOD mRNA” value (W12 cells; W12 cells, 100 nM, 48 h) was 2.5 fold. For the same compound, the “Fold increase due to GSK983, IFI6 mRNA” value (W12 cells; W12 cells, 100 nM, 48 h) was 7.3 fold, the “Fold increase due to GSK983, IFIT1 mRNA” value (W12 cells; W12 cells, 100 nM, 48 h) was 5.5 fold and the “Fold increase due to GSK983, IL6 mRNA” value (W12 cells; W12 cells, 100 nM, 48 h) was 10.2 fold. The “Fold increase due to GSK983, IL8 mRNA” value (W12 cells; W12 cells, 100 nM, 48 h) was 2.3 fold, the “Fold increase due to GSK983, ISG15 mRNA” value (W12 cells; W12 cells, 100 nM, 48 h) was 9.3 fold and the “Fold increase due to GSK983, LIFR mRNA” value (W12 cells; W12 cells, 100 nM, 48 h) was 2.2 fold. The “Fold increase due to GSK983, LRP1 mRNA” value (W12 cells; W12 cells, 100 nM, 48 h) was 3.5 fold, the “Fold increase due to GSK983, NR1H3 mRNA” value (W12 cells; W12 cells, 100 nM, 48 h) was 2.7 fold and the “Fold increase due to GSK983, OAS1 mRNA” value (W12 cells; W12 cells, 100 nM, 48 h) was 5.0 fold. The “Fold increase due to GSK983, OAS2 mRNA” value (W12 cells; W12 cells, 100 nM, 48 h) was 2.9 fold, the “Fold increase due to GSK983, OASL mRNA” value (W12 cells; W12 cells, 100 nM, 48 h) was 10.9 fold and the “Fold increase due to GSK983, SNAP25 mRNA” value (W12 cells; W12 cells, 100 nM, 48 h) was 4.7 fold. The “Fold increase due to GSK983, TLR5 mRNA” value (W12 cells; W12 cells, 100 nM, 48 h) was 3.1 fold, the “Fold increase due to GSK983, TNFSF10 mRNA” value (W12 cells; W12 cells, 100 nM, 48 h) was 8.4 fold and the “Fold increase due to GSK983, IFI16 mRNA” value (W12 cells; [4]) was 1.2 ^b fold. For the same compound, the “Fold increase due to GSK983, IRF3 mRNA” value (W12 cells; [4]) was 1.2 ^b fold, the “Number of genes of the Pathway Set with significant increases in expression” value (W12 cells; W12 cells, at both 10 and 100 nM, 546 genes) was 22 genes and the “Expression of the three interferons (alpha, beta, and gamma), PKR and Mx1” value (W12 cells; data not shown) was “not induced”. The “Observed maximum inhibition of viral DNA” value ([1]; productive or episomal infections) was 86–99%, the EC50 ([1]; read-out: EC50 values, replication of a variety of unrelated viruses in vitro) was 5 to 20 nM and the EC50 (W12 20861; [5]) was 25 ± 9 nM. The “Imax, Growth, MTS” value (W12 20861; W12 20861, HPV16 integrated) was 35 ± 2.8%, the Selectivity index (immortalized cell lines; EBV and HTLV-1 viral-immortalized cell lines vs related primary cells) was “approximately 1000” and the “Time after addition of the compound until reduction in growth rate” value (immortalized cell lines; W12, U937 and IM9 growth curves) was “approximately 24 h”. For the same compound, the “Concentrations at which apoptosis or cytostasis is induced” value (immortalized cell lines; depending on the cell line) was “over 20 nM”, the EC50 (immortalized cell lines; read-out: EC50 values, growth of cell lines immortalized by HTLV-1, EBV, HPV, SV40 and Ad-5) was 10 to 40 nM and the “Imax for reduction of the ratio SV40 DNA / MTS activity of Vero cells” value (SV40 strain Pa-57) was 79 ± 2%. For the same compound, the “K for reduction of the ratio SV40 DNA / MTS activity of Vero cells” value (SV40 strain Pa-57) was 12 ± 2 nM, the “Viral yield in IM9 cells by quantitative PCR” value (EBV) was “decrease in parallel with inhibition of cell growth” and the CC50 at 72 h [2] was 520000 nM. For the same compound, the “Imax, Growth, MTS” value (HKC/HPV16 cells; HKC/HPV16) was 59 ± 1% and the EC50 (HKC/HPV16 cells; [5]) was 3 ± 0.4 nM.
